Laboratory results as given in ChEMBL document CHEMBL3244363, “Studies on biologically active halogenated compounds. 1. Synthesis and central nervous system depressant activity of 2-(fluoromethyl)-3-aryl-4(3H)-quinazolinone derivatives” (J Med Chem, 1979).
Active and inactive are the calls of the source. No cut-off for these calls is given here.

Key:
Mus musculus [1] = experiment: Induction of CNS depressant activity in ip dosed ddk mouse assessed as protection against maximal electroshock-induced tonic hind limb extensor seizures administered 30 mins prior to electroshock challenge; assay type: functional; details: Central nervous system
Summary of the method: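 Six mice per group were dosed ip with compound suspended in CMC solution. After 30 min, a 25 mA alternating current was delivered through corneal electrodes for 0.15 s. ED50 was estimated from the number of mice protected against the tonic hind limb extensor component.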

Mus musculus [2] = experiment: Induction of CNS depressant activity in ip dosed ddk mouse after 30 mins by rotating rod test; assay type: functional; details: Central nervous system, 0.5 h
Summary of the method: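 Compound was given ip to groups of six mice as a suspension in CMC solution. At 30 min each mouse was set on a rotating rod (3.5 cm diameter, 14 rpm) for 1 min. ED50 was estimated from the number of mice falling off the rod twice during the test.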

Mus musculus [3] = experiment: Induction of CNS depressant activity in ip dosed ddk mouse assessed as protection against pentylenetetrazole-induced tonic extensive convulsions administered 30 mins prior to pentylenetetrazole challenge; assay type: functional; details: Central nervous system
Summary of the method: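 In groups of six mice, compound was injected ip as a suspension in CMC solution. Pentylenetetrazole 125 mg/kg was given sc 30 min later. ED50 was estimated from the number of mice protected against death from tonic extensive convulsions within 1 h of the convulsant.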

[4] = Acute toxicity in ip dosed ddk mouse assessed as lethality after 72 hrs; assay type: organism-based; details: in vivo
Mus musculus [5] = experiment: Induction of CNS depressant activity in ip dosed ddk mouse assessed as loss of righting reflex activity over 20 secs; assay type: functional; details: Central nervous system
Summary of the method: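 Groups of six mice received compound ip as a suspension in CMC solution. Each mouse was laid on its back at 15, 30, 60, 90 and 120 min. The reflex was scored as lost if the animal stayed supine over 20 s. ED50 was estimated from the number of mice losing the reflex.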

Mus musculus [6] = experiment: Induction of CNS depressant activity in ip dosed ddk mouse assessed as excitation incidence during loss of righting reflex activity over 20 secs; assay type: functional, organism-based; details: Central nervous system

Structure (SMILES) | ED50 (Mus musculus [1]) [mg/kg] | ED50 (Mus musculus [2]) [mg/kg] | ED50 (Mus musculus [3]) [mg/kg] | MTD at 72 h [4] [mg/kg] | ED50 (Mus musculus [5]) [mg/kg] | LD50 at 72 h [4] [mg/kg] | Activity (Mus musculus [6])
O=c1c2ccccc2nc(CF)n1-c1ccccc1 | 116 | 98 | 95.3 | ≥ 300 | 130 | – | –
Cc1ccccc1-n1c(CF)nc2ccc(Cl)cc2c1=O | > 150 | > 150 | > 150 | ≥ 300 | > 150 | – | –
Cc1ccccc1-n1c(CF)nc2ccccc2c1=O | 25.2 | 35.1 | 26.6 | – | 19.9 | 710 | –
Cc1ccccc1-n1c(CF)nc2cccc(Cl)c2c1=O | 40.3 | 37.6 | 34.9 | ≥ 300 | 95.7 | – | –
Cc1cc(Cl)ccc1-n1c(CF)nc2cccc(Cl)c2c1=O | > 150 | > 150 | 88.4 | ≥ 300 | > 150 | – | –
Cc1cc(Cl)ccc1-n1c(CF)nc2ccccc2c1=O | 14.1 | – | 16.3 | – | 18.7 | 432 | Active
CC(=O)Nc1ccc2nc(CF)n(-c3ccccc3C)c(=O)c2c1 | > 150 | > 150 | 75.2 | ≥ 300 | > 150 | – | –
Cc1ccccc1-n1c(C)nc2ccc(N)cc2c1=O | 25.4 | 27.9 | 8.1 | – | 28.1 | – | –
O=c1c2ccccc2nc(CF)n1-c1ccc(Cl)cc1Cl | 8.1 | – | 16.3 | 100 | 18.7 | – | Active
Cc1ccccc1-n1c(C)nc2ccccc2c1=O [METHAQUALONE] | 35.2 | 33.7 | 36.7 | – | 31.6 | 542 | –
Cc1ccccc1-n1c(CF)nc2ccc([N+](=O)[O-])cc2c1=O | > 150 | > 150 | > 150 | ≥ 300 | > 150 | – | –
Cc1ccccc1-n1c(CF)nc2ccc(N)cc2c1=O [AFLOQUALONE] | 13.3 | 15.6 | 5.4 | – | 35.1 | 315 | –
Cc1c(Cl)cccc1-n1c(CF)nc2ccccc2c1=O | 15 | 15 | 16.1 | – | 18.4 | 1560 | –
